Data: publication PMC3215888 (Cancer Chemotherapy and Pharmacology, 2011)
pIC50: −log10 of the molar value. Where “and” joins values, the source holds several entries; their conditions need not be identical. Equal entries are not always repeated. Where two headings read alike, the source gives them in different places.

Tests used:
[1] = test system: TC-32 Ewing sarcoma cell line; test: DIMSCAN in vitro testing, 96 h; assay type: cell-based; conditions: for pIC50: Homo sapiens, TC-32, 96 h
How it was run: (§1)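 Neuroblastoma and Ewing sarcoma lines, STR-verified and maintained as in the originators' reports. Exposed for 96 h to test compound (DMSO stock diluted in medium) at 1 nM–10 μM. Viable cells quantified by fluorescein diacetate fluorescence with DIMSCAN digital image microscopy. Absolute IC50 = concentration giving 50% growth inhibition vs controls. Relative IC50 = concentration giving 50% of the maximum inhibitory effect.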

[2] = test system: SK-N-MC Ewing sarcoma cell line; test: DIMSCAN in vitro testing, 96 h; assay type: cell-based; conditions: for pIC50: Homo sapiens, 96 h
How it was run: as §1

[3] = test system: CHLA-9 Ewing sarcoma cell line; test: DIMSCAN in vitro testing, 96 h; assay type: cell-based; conditions: for pIC50: 96 h
How it was run: as §1

[4] = test system: CHLA-56 Ewing sarcoma cell line; test: DIMSCAN in vitro testing, 96 h; assay type: cell-based
How it was run: as §1

[5] = test system: CHLA-136 neuroblastoma cell line; test: DIMSCAN in vitro testing, 96 h; assay type: cell-based; conditions: for pIC50: Neuroblastoma cell, 96 h
How it was run: as §1

[6] = test system: CHLA-140 neuroblastoma cell line; test: DIMSCAN in vitro testing, 96 h; assay type: cell-based; conditions: for pIC50: Neuroblastoma cell, 96 h
How it was run: as §1

[7] = test system: SMS-MSN neuroblastoma cell line; test: DIMSCAN in vitro testing, 96 h; assay type: cell-based; conditions: for pIC50: Neuroblastoma cell, 96 h
How it was run: as §1

[8] = test system: SMS-SAN neuroblastoma cell line; test: DIMSCAN in vitro testing, 96 h; assay type: cell-based; conditions: for pIC50: Neuroblastoma cell, 96 h
How it was run: as §1

[9] = test system: Rh65 ALV Rhabdomyosarcoma xenograft; assay type: in vivo, mice
How it was run: (§2)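 Female CB17 scid mice bearing subcutaneous tumors, 10 per group. Dosed by oral gavage twice daily, 5 days weekly for 6 weeks, at 20.8, 10.4, 5.2 or 2.6 mg/kg, in 10% 2-hydroxypropyl-β-cyclodextrin/1% sodium bicarbonate. Event = quadrupled tumor volume; EFS by Kaplan–Meier, exact log-rank test. Per-mouse scores PD/SD/PR (≥50% regression)/CR (<0.10 cm3)/MCR; group median reported. PR, CR and MCR count as objective responses.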

[10] = test system: SK-N-AS Neuroblastoma xenograft; assay type: in vivo, mice; conditions: 20.8 mg/kg
How it was run: as §2

[11] = test system: OS-1 Osteosarcoma xenograft; assay type: in vivo, mice
How it was run: as §2

[12] = test system: ALL-19 ALL B-precursor xenograft; test: ALL xenograft; assay type: in vivo, mice
How it was run: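 Female NOD/scid mice inoculated intravenously with leukemia cells, 8 per group. Test compound suspended in 10% 2-hydroxypropyl-β-cyclodextrin/1% sodium bicarbonate in water. Given by oral gavage twice daily, 5 days weekly for 3 weeks, at 20.8, 10.4, 5.2 or 2.6 mg/kg. Blood %hCD45 of leukocytes tracked; event = hCD45 reaching 25%. EFS by Kaplan–Meier, exact log-rank vs controls. Median group response from individual scores.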

[13] = Toxicity; assay type: in vivo, mice; conditions: leukemia models at the MTD
How it was run: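 Deaths counted in control and treated arms of the xenograft efficacy studies (10 mice per solid tumor group, 8 per ALL group). A group would be excluded from analysis if mortality exceeded 25%.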

[14] = test system: PPTP in vivo xenograft models; test: Objective responses by AURKA copy number; set-up: species or system mice; conditions: MTD
[15] = patients, 50 mg BID for 7 days; cited from earlier work
[16] = test system: Aurora kinase A mutation (T217D); conditions: cited from earlier work

COc1cc(Nc2ncc3c(n2)-c2ccc(Cl)cc2C(c2c(F)cccc2OC)=NC3)ccc1C(=O)O [MLN8237]
pIC50 ([1]; read-out: Absolute IC50): 7.41 | pIC50 ([1]; read-out: Relative IC50): 7.47 | Ymin ([1]; TC-32, minimum T/C): 6.5% | pIC50 ([2]; read-out: Absolute IC50): 7.14 | pIC50 ([2]; read-out: Relative IC50): 7.18 | Ymin ([2]; minimum T/C): 2.8% | pIC50 ([3]; read-out: Absolute IC50): 7.74 | pIC50 ([3]; read-out: Relative IC50): 7.80 | Ymin ([3]; CHLA-9, minimum T/C): 4.2% | pIC50 ([4]; 96 h): < 5.00 | Ymin ([4]; CHLA-56, minimum T/C): 48.1% | Ymin ([5]; CHLA-136, minimum T/C): 10.4% | pIC50 ([5]; read-out: Absolute IC50): 7.41 | pIC50 ([5]; read-out: Relative IC50): 7.44 | Ymin ([6]; CHLA-140, minimum T/C): 29.4% | pIC50 ([6]; read-out: Absolute IC50): 7.59 | pIC50 ([6]; read-out: Relative IC50): 7.85 | pIC50 ([7]; read-out: Absolute IC50): 7.66 | pIC50 ([7]; read-out: Relative IC50): 7.77 | Ymin ([7]; SMS-MSN, minimum T/C): 16.1% | pIC50 ([8]; read-out: Absolute IC50): 7.70 | pIC50 ([8]; read-out: Relative IC50): 7.74 | Ymin ([8]; SMS-SAN, minimum T/C): 5.9% | EFS T/C ([9]; 2.6 mg/kg): 2.1 | EFS activity ([9]; 2.6 mg/kg): Int | Estimate of median time to event ([9]; 2.6 mg/kg): 22.9 days | Median group response ([9]; 2.6 mg/kg): PD2 (if the TGD value >1.5, the mouse was considered PD2) | Response activity ([9]; 2.6 mg/kg): Int | Tumor volume T/C ([9]; 2.6 mg/kg): 0.31 | Median RTV/hCD45 at end of study ([9]; 2.6 mg/kg): >4 | EFS T/C ([9]; 5.2 mg/kg): 3.7 | EFS activity ([9]; 5.2 mg/kg): Int | Estimate of median time to event ([9]; 5.2 mg/kg): 39.3 days | Median group response ([9]; 5.2 mg/kg): PD2 (if the TGD value >1.5, the mouse was considered PD2) | Response activity ([9]; 5.2 mg/kg): Int | Tumor volume T/C ([9]; 5.2 mg/kg): 0.19 | Median RTV/hCD45 at end of study ([9]; 5.2 mg/kg): >4 | EFS T/C ([9]; 10.4 mg/kg): >3.9 | EFS activity ([9]; 10.4 mg/kg): Int | Median group response ([9]; 10.4 mg/kg): PD2 (if the TGD value >1.5, the mouse was considered PD2) | Response activity ([9]; 10.4 mg/kg): Int | Tumor volume T/C ([9]; 10.4 mg/kg): 0.11 | Median RTV/hCD45 at end of study ([9]; 10.4 mg/kg): 3.2 | EFS T/C ([9]; 20.8 mg/kg): >3.9 | EFS activity ([9]; 20.8 mg/kg): High | Median group response ([9]; 20.8 mg/kg): MCR | Response activity ([9]; 20.8 mg/kg): High | Tumor volume T/C ([9]; 20.8 mg/kg): 0.01 | Median RTV/hCD45 at end of study ([9]; 20.8 mg/kg): 0.0 | EFS T/C [10]: 1.4 | EFS activity [10]: Low | Estimate of median time to event [10]: 7.6 days | Median group response [10]: PD1 (if the TGD value ≤1.5, that mouse was considered PD1) | Response activity [10]: Low | Tumor volume T/C [10]: 0.71 | Median RTV/hCD45 at end of study ([10]; RTV): >4 | EFS T/C ([11]; 2.6 mg/kg): >1.5 | Median group response ([11]; 2.6 mg/kg): PD2 (if the TGD value >1.5, the mouse was considered PD2) | Response activity ([11]; 2.6 mg/kg): Int | Tumor volume T/C ([11]; 2.6 mg/kg): 0.75 | Median RTV/hCD45 at end of study ([11]; 2.6 mg/kg): 3.5 | EFS T/C ([11]; 5.2 mg/kg): >1.5 | Median group response ([11]; 5.2 mg/kg): PD2 (if the TGD value >1.5, the mouse was considered PD2) | Response activity ([11]; 5.2 mg/kg): Int | Tumor volume T/C ([11]; 5.2 mg/kg): 0.70 | Median RTV/hCD45 at end of study ([11]; 5.2 mg/kg): 3.4 | EFS T/C ([11]; 10.4 mg/kg): >1.5 | Median group response ([11]; 10.4 mg/kg): PD2 (if the TGD value >1.5, the mouse was considered PD2) | Response activity ([11]; 10.4 mg/kg): Int | Tumor volume T/C ([11]; 10.4 mg/kg): 0.56 | Median RTV/hCD45 at end of study ([11]; 10.4 mg/kg): 2.0 | EFS T/C ([11]; 20.8 mg/kg): >1.5 | Response activity ([11]; 20.8 mg/kg): Int | Tumor volume T/C ([11]; 20.8 mg/kg): 0.45 | Median RTV/hCD45 at end of study ([11]; 20.8 mg/kg): 0.8 | EFS T/C ([12]; 2.6 mg/kg): 1.0 | EFS activity ([12]; 2.6 mg/kg): Low | Estimate of median time to event ([12]; 2.6 mg/kg): 2.6 days | Median group response ([12]; 2.6 mg/kg): PD1 (if the TGD value ≤1.5, that mouse was considered PD1) | Response activity ([12]; 2.6 mg/kg): Low | Median RTV/hCD45 at end of study ([12]; 2.6 mg/kg): >25% | EFS T/C ([12]; 5.2 mg/kg): 9.2 | EFS activity ([12]; 5.2 mg/kg): Int | Estimate of median time to event ([12]; 5.2 mg/kg): 22.9 days | Median group response ([12]; 5.2 mg/kg): PD2 (if the TGD value >1.5, the mouse was considered PD2) | Response activity ([12]; 5.2 mg/kg): Int | Median RTV/hCD45 at end of study ([12]; 5.2 mg/kg): >25% | EFS T/C ([12]; 10.4 mg/kg): 14.9 | EFS activity ([12]; 10.4 mg/kg): Int | Estimate of median time to event ([12]; 10.4 mg/kg): 37.2 days | Response activity ([12]; 10.4 mg/kg): High | Median RTV/hCD45 at end of study ([12]; 10.4 mg/kg): >25% | EFS T/C ([12]; 20.8 mg/kg): 16.8 | EFS activity ([12]; 20.8 mg/kg): Int | Estimate of median time to event ([12]; 20.8 mg/kg): 41.8 days | Response activity ([12]; 20.8 mg/kg): High | Median RTV/hCD45 at end of study ([12]; 20.8 mg/kg): >25% | mice that died in the treated arm [13]: 5 of 24 | objective responses in tumors with decreased AURKA copy number [14]: 5/8 | objective responses in tumors with increased AURKA gene copy number [14]: 2/14 and 2 | average trough concentrations [15]: exceeded 1 μM | inhibition of Aurora kinase A T217D mutant [16]: impervious
